Assay results reported in ChEMBL document CHEMBL2010721, “Growth inhibition of Mycobacterium smegmatis by prodrugs of deoxyxylulose phosphate reducto-isomerase inhibitors, promising anti-mycobacterial agents” (Eur J Med Chem, 2012).
Converted amounts (≈) assume the structure as drawn. The source made the active and inactive calls. No cut-off for these calls is given here.

Legend:
[1] = tested on: Mycolicibacterium smegmatis; test: Antimycobacterial activity against Mycobacterium smegmatis assessed as viability at 250 uM after 15 mins by resazurin test; type: functional, organism-based
Method in brief: (§1)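 A fresh M. smegmatis preculture was adjusted to McFarland 0.5. Then 0.2 mL went into 1.8 mL medium with inhibitor (final isoniazid 10–40 µM; other compound 250–1000 µM), shaken 24 h at 37 °C. Of this, 50 µL was added to 150 µL fresh medium, in duplicate, plus 0.01% resazurin. Plates were kept at 37 °C, and the blue-to-pink change was followed by eye for 12 h, with growth and sterile controls.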

[2] = molecular target: T1, 1-deoxy-D-xylulose 5-phosphate reductoisomerase (Mycobacterium smegmatis (strain ATCC 700084 / mc(2)155)) (UniProt A0QVH7); test: Inhibition of Mycobacterium smegmatis DSM 43756 ATCC 19420 N-terminal his-tagged DXR expressed in XL1-blue Escherichia coli using NADPH and DXP as substrate at 1 uM […]; conditions: Mycolicibacterium smegmatis
T1 sequence (whole entry): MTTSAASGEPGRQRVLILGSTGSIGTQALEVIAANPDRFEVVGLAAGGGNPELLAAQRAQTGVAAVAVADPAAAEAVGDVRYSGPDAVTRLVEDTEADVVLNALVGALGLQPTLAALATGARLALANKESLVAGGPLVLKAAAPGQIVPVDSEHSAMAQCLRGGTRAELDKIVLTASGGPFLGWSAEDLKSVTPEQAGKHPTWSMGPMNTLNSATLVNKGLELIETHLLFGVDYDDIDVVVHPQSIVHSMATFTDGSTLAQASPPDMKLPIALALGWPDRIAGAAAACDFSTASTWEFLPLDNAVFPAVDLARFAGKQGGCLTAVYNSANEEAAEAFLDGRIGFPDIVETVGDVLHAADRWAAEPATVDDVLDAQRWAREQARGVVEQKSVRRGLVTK

[3] = tested on: Mycolicibacterium smegmatis; test: Antimycobacterial activity against Mycobacterium smegmatis; type: functional
[4] = tested on: Mycolicibacterium smegmatis; test: Antimycobacterial activity against Mycobacterium smegmatis assessed as viability at 500 uM after 5 hrs by resazurin test; type: functional, organism-based; method in brief: as §1
Escherichia coli [5] = test: Inhibition of Escherichia coli DXR at 1 uM
[6] = tested on: Mycolicibacterium smegmatis; test: Antimycobacterial activity against Mycobacterium smegmatis at 400 nmol/disc after 24 hrs by paper disc diffusion method; type: functional
Method in brief: (§2)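 M. smegmatis (grown at 37 °C) was spread from a tenfold-diluted overnight culture on agar plates containing yeast extract, malt extract, CaCO₃ and glucose. Compounds were dissolved at 100 mM in DMSO or water, and 4 µL was put on each 6 mm disc. Isoniazid was dissolved at 7.5 mM, and 2 µL was put on each disc. Inhibition zones were read after 24 h at 37 °C.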

Escherichia coli [7] = test: Antimycobacterial activity against Escherichia coli at 400 nmol/disc after 24 hrs by paper disc diffusion method; type: functional, organism-based
[8] = molecular target: T2, 1-deoxy-D-xylulose 5-phosphate reductoisomerase (Mycobacterium smegmatis (strain ATCC 700084 / mc(2)155), UniProt A0QVH7); test: Inhibition of Mycobacterium smegmatis DSM 43756 ATCC 19420 N-terminal his-tagged DXR expressed in XL1-blue Escherichia coli using NADPH and DXP as substrate preincubated for 2 mins […]; parameters: species or system Mycolicibacterium smegmatis
T2 sequence (A0QVH7 whole entry): T1 sequence (whole entry)
Method in brief: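 N-terminal His-tagged M. smegmatis DXR, Ni²⁺-purified and kept in glycerol/NaCl buffer. Assay at 37 °C in 50 mM Tris/HCl pH 7.5 with 3 mM MgCl₂, 2 mM DTT, 0.15 mM NADPH and 0.5 mM DXP. Enzyme and inhibitor were preincubated 2 min with NADPH, then DXP started the reaction. Initial rates were read as A340 decrease. Inhibitor range was 0.1–0.6 or 0.2–2 µM. IC50 came from residual activity vs log concentration, mean of two determinations.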

[9] = tested on: Mycobacterium tuberculosis; test: Antimycobacterial activity against Mycobacterium tuberculosis; type: functional
[10] = molecular target: T2, 1-deoxy-D-xylulose 5-phosphate reductoisomerase (Mycobacterium smegmatis (strain ATCC 700084 / mc(2)155), UniProt A0QVH7); test: Inhibition of Mycobacterium smegmatis DXR; parameters: species or system Mycolicibacterium smegmatis
Method in brief: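 His-tagged M. smegmatis DXR (N-terminal tag, expressed in E. coli, Ni2+ column purified) was pre-incubated with inhibitor and 0.15 mM NADPH for 2 min at 37 °C in 50 mM Tris/HCl pH 7.5, 3 mM MgCl2, 2 mM DTT. Reaction started with 0.5 mM DXP; initial rates from NADPH absorbance decrease at 340 nm. IC50 from residual activity versus log inhibitor concentration; mean of two independent determinations.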

[11] = tested on: Mycolicibacterium smegmatis; test: Antimycobacterial activity against Mycobacterium smegmatis assessed as viability at 20 uM after 5 to 12 hrs by resazurin test; type: functional, organism-based; method in brief: as §1
[12] = tested on: Mycolicibacterium smegmatis; test: Antimycobacterial activity against Mycobacterium smegmatis assessed as viability at 10 uM after 1 hr by resazurin test; type: functional, organism-based; method in brief: as §1
[13] = tested on: Mycolicibacterium smegmatis; test: Antimycobacterial activity against Mycobacterium smegmatis at 15 nmol/disc after 24 hrs by paper disc diffusion method; type: functional; method in brief: as §2

SMILES	growth inhibition (GI) (Escherichia coli [7])	growth inhibition (GI) [6]	IC50 [8]	other results
CCCC(=O)OCOP(=O)(CCCC(=O)N(C)O)OCOC(=O)CCC	inactive	–	–	growth inhibition (GI) [1]: inactive; inhibition [2]: inactive; MIC [3]: 250 µM (≈ 99.3 µg/mL); growth inhibition (GI) [4]: Active; inhibition (Escherichia coli [5]): inactive; diameter of the inhibition zone (DIZ) [6]: 23 mm
CC(=O)N(O)CCCP(=O)(O)O [FR-900098]	–	inactive	0.32 µM	–
CN(O)C(=O)CCCP(=O)(OCOC(=O)C(C)(C)C)OCOC(=O)C(C)(C)C	inactive	–	–	MIC [9]: 50 mg/L (≈ 118 µM); diameter of the inhibition zone (DIZ) [6]: 15 mm
CC(C)(C)C(=O)OCOP(=O)(CCCC(=O)NO)OCOC(=O)C(C)(C)C	inactive	inactive	–	–
O=C(CCCP(=O)(OCOC(=O)c1ccccc1)OCOC(=O)c1ccccc1)NO	inactive	inactive	–	–
CCCC(=O)OCOP(=O)(CCCN(O)C=O)OCOC(=O)CCC	inactive	inactive	–	–
O=CN(O)CCCP(=O)(O)O [FOSMIDOMYCIN]	–	inactive	0.51 µM	IC50 [10]: 0.08 µM
NNC(=O)c1ccncc1 [ISONIAZID]	–	–	–	growth inhibition (GI) [11]: inactive; growth inhibition (GI) [12]: inactive; diameter of the inhibition zone (DIZ) [13]: 29 mm; MIC [9]: 7 mg/L (≈ 51 µM); MIC [3]: 10 µM (≈ 1.37 µg/mL)
CCCC(=O)OCOP(=O)(CCCC(=O)NO)OCOC(=O)CCC	inactive	inactive	–	–
O=C(CCCP(=O)(O)O)NO	–	inactive	1.48 µM	–
CN(O)C(=O)CCCP(=O)(O)O	–	inactive	0.41 µM	–
CCCC(=O)OCOP(=O)(CCCN(O)C(C)=O)OCOC(=O)CCC	inactive	inactive	–	inhibition [2]: inactive; inhibition (Escherichia coli [5]): inactive
CN(O)C(=O)CCCP(=O)(OCOC(=O)c1ccccc1)OCOC(=O)c1ccccc1	inactive	–	–	MIC [9]: 25 mg/L (≈ 53.7 µM); diameter of the inhibition zone (DIZ) [6]: 11 mm
